Assay results taken from ChEMBL document CHEMBL1123011, “Isoxazoles with antipicornavirus activity” (1985).
In brackets after ≈: the same amount, converted by molar mass. Activity calls are given as the source filed them. The rule behind the calls is not given here.

System: not listed separately
Experiment: Maximum testable level of compound was evaluated
Assay type: functional
Settings: not given
Outline: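 In the HeLa (Ohio) plaque-overlay system, Me2SO-solubilized compound was twofold serially diluted into the agarose overlay. Uninfected cell controls were run alongside and cells were stained with crystal violet after 3 days. The maximum testable level was taken as the concentration below which no cytotoxic effects were seen.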

Compared with `CCc1noc(CC)c1CCCCCCOc1ccc(OC)cc1Br`, `CCc1noc(CC)c1CCCCCCOc1ccc(OC)cc1Cl` is 2-fold higher in MTL: 6 µg/mL for the first, 12 µg/mL for the second.

First: CCc1noc(CC)c1CCCCCCOc1ccc(OC)cc1
Second: CCc1noc(CC)c1CCCCCCOc1ccc(O)cc1
The MTL of the first is 4-fold lower: 6.2 µg/mL for the first, 25 µg/mL for the second.

First: Cc1cc(CCCCCCCOc2ccc([N+](=O)[O-])cc2)on1
Second: CC(=O)c1ccc(OCCCCCCCc2cc(C)no2)cc1
The MTL of the first is 7.8-fold lower: 1.6 µg/mL for the first, 12.5 µg/mL for the second.

Going from `CCOC(=O)c1ccc(OCCCCCCCc2cc(C)no2)cc1` to `COC(=O)c1ccc(OCCCCCCCc2cc(C)no2)cc1`, the MTL rises from 2.5 µg/mL to 6.2 µg/mL (2.5-fold).

`CCc1noc(CC)c1CCCCCCOc1c(OC)cccc1OC` and `CCc1noc(CC)c1CCCCCCOc1ccccc1F` are the same in MTL: 6.2 µg/mL for the first, 6.2 µg/mL for the second.

First: Cc1cc(CCCCCCCOc2ccc(OCc3ccccc3)cc2)on1
Second: Cc1cc(CCCCCCCOc2ccccc2)on1
The MTL of the first is 2-fold higher: 12.5 µg/mL for the first, 6.2 µg/mL for the second.

First: Cc1cc(CCCCCCCOc2ccc(C(=O)N(C)C)cc2)on1
Second: CCC(=O)c1ccc(OCCCCCCCc2cc(C)no2)cc1
The MTL of the first is 2-fold lower: 3.1 µg/mL for the first, 6.2 µg/mL for the second.

Compared with `CCc1noc(CC)c1CCCCCCOc1cccc(I)c1`, `CCc1noc(CC)c1CCCCCCOc1ccc(C(=O)O)cc1` is 4-fold lower in MTL: 12.5 µg/mL for the first, 3.1 µg/mL for the second.

Going from `COc1ccc(OCCCCCCCc2cc(C)no2)c([N+](=O)[O-])c1` to `CCc1noc(CC)c1CCCCCCOc1ccc(OC)cc1[N+](=O)[O-]`, the MTL rises from 3.1 µg/mL to 6 µg/mL (1.9-fold).

Compared with `Cc1cc(CCCCCCCOc2ccc(C(=O)OC(C)C)cc2)on1`, `Cc1cc(CCCCCCCOc2ccc(C(=O)OC(C)(C)C)cc2)on1` is 5-fold lower in MTL: 12.5 µg/mL for the first, 2.5 µg/mL for the second.

`CCc1noc(CC)c1CCCCCCOc1ccc(F)cc1Cl` and `CCOC(=O)c1ccc(OCCCCCCCc2c(CC)noc2CC)cc1` are within 1.5-fold of each other in MTL: 12.5 µg/mL for the first, 12 µg/mL for the second.

`Cc1cc(CCCCCCCOc2ccc(C(C)C)cc2)on1` and `Cc1cc(CCCCCCCOc2ccc(OC(C)C)cc2)on1` are the same in MTL: 12.5 µg/mL for the first, 12.5 µg/mL for the second.

System: Poliovirus 2
Experiment: Compound tested in vitro for anti-picornavirus activity against Poliovirus type-2; NA=Not Active.
Assay type: functional, organism-based
Settings: not given
Outline: (§1)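 Plaque-reduction assay on day-old HeLa (Ohio) monolayers at 90% confluence, infected with polio-2 at ca. 80 pfu/well. Adsorption was at least 1 h at 37 °C in 2% CO2. Cells were then overlaid in duplicate with drug in M-199/calf serum/agarose (Me2SO stock at 10 mg/mL, twofold dilutions) and held 3 days. Plaques were fixed with formaldehyde, stained with crystal violet and counted. MIC is the concentration giving 50% plaque reduction.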

For `CCc1noc(CC)c1CCCCCCOc1ccc(OC)cc1Cl`, the MIC was “inactive”.

System: rhinovirus A2
Experiment: (§2) In vitro anti-picornavirus activity against Rhinovirus type-2.
Assay type: functional
Settings: Rhinovirus A
Outline: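 HeLa (Ohio) monolayers (day-old, 90%) were infected at about 80 pfu/well and adsorbed at least 1 h at 33 °C in 2% CO2. After 3 days at 33 °C they were fixed with formaldehyde and stained with crystal violet.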

Going from `CCOC(=O)c1ccc(OCCCCCCCc2cc(C)no2)cc1` to `COC(=O)c1ccc(OCCCCCCCc2cc(C)no2)cc1`, the MIC rises from 0.025 µg/mL (≈ 0.0724 µM) to 3 µg/mL (≈ 9.05 µM) (120-fold).

`COc1ccc(OCCCCCCCc2cc(C)no2)c([N+](=O)[O-])c1` and `CCc1noc(CC)c1CCCCCCOc1ccc(OC)cc1[N+](=O)[O-]` are the same in MIC: 0.3 µg/mL (≈ 0.861 µM) for the first, 0.3 µg/mL (≈ 0.797 µM) for the second.

First: Cc1cc(CCCCCCCOc2ccc(C(=O)OC(C)C)cc2)on1
Second: CC(=O)c1ccc(OCCCCCCCc2cc(C)no2)cc1
The MIC of the first is 8-fold lower: 0.2 µg/mL (≈ 0.556 µM) for the first, 1.6 µg/mL (≈ 5.07 µM) for the second.

`Cc1cc(CCCCCCCOc2ccc(C(C)C)cc2)on1` and `Cc1cc(CCCCCCCOc2ccc(OC(C)C)cc2)on1` are within 1.5-fold of each other in MIC: 1 µg/mL (≈ 3.17 µM) for the first, 0.7 µg/mL (≈ 2.11 µM) for the second.

`Cc1cc(CCCCCCCOc2ccccc2)on1` and `CCC(=O)c1ccc(OCCCCCCCc2cc(C)no2)cc1` are within 1.5-fold of each other in MIC: 1.2 µg/mL (≈ 4.39 µM) for the first, 1.7 µg/mL (≈ 5.16 µM) for the second.

Compared with `Cc1cc(CCCCCCCOc2ccc(C(=O)OC(C)(C)C)cc2)on1`, `CCOC(=O)c1ccc(OCCCCCCCc2c(CC)noc2CC)cc1` is 120-fold lower in MIC: 6.2 µg/mL (≈ 16.6 µM) for the first, 0.05 µg/mL (≈ 0.129 µM) for the second.

System: Poliovirus 2
Experiment: Compound tested in vitro for anti-picornavirus activity against Poliovirus type-2; NA=Not Active
Assay type: functional, organism-based
Settings: not given
Outline: as §1

In the case of `CCc1noc(CC)c1CCCCCCOc1ccc(OC)cc1Br`, the MIC is reported as “inactive”.
For `CCc1noc(CC)c1CCCCCCOc1ccc(OC)cc1`, the MIC was “inactive”.
In the case of `CCc1noc(CC)c1CCCCCCOc1c(OC)cccc1OC`, the MIC is reported as “inactive”.
For `CCc1noc(CC)c1CCCCCCOc1ccc(O)cc1`, the MIC was “inactive”.
With `CCc1noc(CC)c1CCCCCCOc1cccc(I)c1` the MIC was “inactive”.
For `CCc1noc(CC)c1CCCCCCOc1ccc(F)cc1Cl`, the MIC was “inactive”.
In the case of `CCc1noc(CC)c1CCCCCCOc1ccccc1F`, the MIC is reported as “inactive”.
In the case of `CCc1noc(CC)c1CCCCCCOc1ccc(C(=O)O)cc1`, the MIC is reported as “inactive”.

System: rhinovirus A2
Experiment: In vitro anti-picornavirus activity against Rhinovirus type-2; Not Active.
Assay type: functional, organism-based
Settings: not given
Outline: (§3)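 HeLa (Ohio) monolayers (day-old, 90%) were infected at about 80 pfu/well and adsorbed at least 1 h at 33 °C in 2% CO2. After 3 days at 33 °C they were fixed with formaldehyde and stained with crystal violet. MIC was the concentration giving 50% fewer plaques.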

For `Cc1cc(CCCCCCCOc2ccc([N+](=O)[O-])cc2)on1`, the MIC was “inactive”.
With `Cc1cc(CCCCCCCOc2ccc(OCc3ccccc3)cc2)on1` the MIC was “inactive”.
In the case of `Cc1cc(CCCCCCCOc2ccc(C(=O)N(C)C)cc2)on1`, the MIC is reported as “inactive”.
In the case of `CCc1noc(CC)c1CCCCCCOc1ccc(O)cc1`, the MIC is reported as “inactive”.
With `CCc1noc(CC)c1CCCCCCOc1ccc(C(=O)O)cc1` the MIC was “inactive”.

System: rhinovirus A2
Experiment: as §2
Assay type: functional
Settings: Rhinovirus A
Outline: as §3

First: CCc1noc(CC)c1CCCCCCOc1ccc(OC)cc1Br
Second: CCc1noc(CC)c1CCCCCCOc1ccc(OC)cc1Cl
The MIC of the first is 2-fold lower: 0.4 µg/mL (≈ 0.975 µM) for the first, 0.8 µg/mL (≈ 2.19 µM) for the second.

Compared with `CCc1noc(CC)c1CCCCCCOc1ccc(OC)cc1`, `CCc1noc(CC)c1CCCCCCOc1cccc(I)c1` is 2-fold higher in MIC: 3.1 µg/mL (≈ 9.35 µM) for the first, 6.3 µg/mL (≈ 14.7 µM) for the second.

`CCc1noc(CC)c1CCCCCCOc1c(OC)cccc1OC` and `CCc1noc(CC)c1CCCCCCOc1ccccc1F` are the same in MIC: 3.1 µg/mL (≈ 8.58 µM) for the first, 3.1 µg/mL (≈ 9.71 µM) for the second.

`CCc1noc(CC)c1CCCCCCOc1ccc(F)cc1Cl` gave an MIC of 3.1 µg/mL (≈ 8.76 µM).

System: Poliovirus 2
Experiment: In vitro anti-picornavirus activity against Poliovirus type-2.
Assay type: functional
Settings: Enterovirus C

First: Cc1cc(CCCCCCCOc2ccc([N+](=O)[O-])cc2)on1
Second: CC(=O)c1ccc(OCCCCCCCc2cc(C)no2)cc1
The MIC of the first is 150-fold higher: 1.5 µg/mL (≈ 4.71 µM) for the first, 0.01 µg/mL (≈ 0.0317 µM) for the second.

First: CCOC(=O)c1ccc(OCCCCCCCc2cc(C)no2)cc1
Second: COC(=O)c1ccc(OCCCCCCCc2cc(C)no2)cc1
The MIC of the first is 2-fold higher: 0.8 µg/mL (≈ 2.32 µM) for the first, 0.4 µg/mL (≈ 1.21 µM) for the second.

Going from `Cc1cc(CCCCCCCOc2ccc(C(=O)N(C)C)cc2)on1` to `CCC(=O)c1ccc(OCCCCCCCc2cc(C)no2)cc1`, the MIC falls from 2.5 µg/mL (≈ 7.26 µM) to 0.4 µg/mL (≈ 1.21 µM) (6.2-fold).

Going from `COc1ccc(OCCCCCCCc2cc(C)no2)c([N+](=O)[O-])c1` to `CCc1noc(CC)c1CCCCCCOc1ccc(OC)cc1[N+](=O)[O-]`, the MIC rises from 0.2 µg/mL (≈ 0.574 µM) to 1.5 µg/mL (≈ 3.98 µM) (7.5-fold).

`Cc1cc(CCCCCCCOc2ccc(C(=O)OC(C)C)cc2)on1` and `Cc1cc(CCCCCCCOc2ccc(C(=O)OC(C)(C)C)cc2)on1` are within 1.5-fold of each other in MIC: 0.9 µg/mL (≈ 2.5 µM) for the first, 1.2 µg/mL (≈ 3.21 µM) for the second.

Going from `Cc1cc(CCCCCCCOc2ccc(C(C)C)cc2)on1` to `Cc1cc(CCCCCCCOc2ccc(OC(C)C)cc2)on1`, the MIC rises from 0.04 µg/mL (≈ 0.127 µM) to 0.1 µg/mL (≈ 0.302 µM) (2.5-fold).

First: Cc1cc(CCCCCCCOc2ccccc2)on1
Second: CCOC(=O)c1ccc(OCCCCCCCc2c(CC)noc2CC)cc1
The MIC of the first is 4.2-fold higher: 1.7 µg/mL (≈ 6.22 µM) for the first, 0.4 µg/mL (≈ 1.03 µM) for the second.
